Experimental data reported in ChEMBL document CHEMBL1151976, “Bioactive sulfated sesterterpene alkaloids and sesterterpene sulfates from the marine sponge Fasciospongia sp” (J Nat Prod, 2009).
pIC50: −log10 of the molar value. Converted amounts (≈) assume the structure as drawn. The source made the active and inactive calls. The calls are words filed in the database; no cut-off is given here.

Tests used:
Streptomyces [1] = test: Antimicrobial activity against Streptomyces 85E assessed as inhibition of hyphae formation at 2.5 ug/disk after 30 hrs; format: functional
Summary of the method: (§1)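 Streptomyces 85E mycelial fragments spread as a lawn on minimal medium ISP 4 agar. Compounds in MeOH loaded onto 7 mm filter disks, air-dried, placed on plates, incubated 30 °C for 30 h. Read-out: clear or bald (hyphae-free) zone diameter around the disk; >9 mm counted active. Surfactin positive control, MeOH negative control; run in duplicate.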

LNCaP [2] = test: Cytotoxicity against human LNCAP cells at 20 ug/ml after 72 hrs by SRB assay; format: functional, cell-based
Summary of the method: (§2)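 Single-concentration screen at 20 µg/mL. Cells seeded at 10^6 cells/mL in 96-well plates, sample added in 10% DMSO, incubated 72 h at 37 °C. Viability by sulforhodamine B staining, compared with a 0.5% DMSO-treated control.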

Streptomyces [3] = test: Antimicrobial activity against Streptomyces 85E assessed as inhibition of hyphae formation at 5 ug/disk after 30 hrs; format: functional; conditions: for zone of inhibition at 5 µg/disc: read-out: IZ; summary of the method: as §1
Streptomyces [4] = test: Antimicrobial activity against Streptomyces 85E assessed as inhibition of hyphae formation at 20 ug/disk after 30 hrs; format: functional; conditions: read-out: IZ; summary of the method: as §1
Streptomyces [5] = test: Antimicrobial activity against Streptomyces 85E assessed as inhibition of hyphae formation at 10 ug/disk after 30 hrs; format: functional; conditions: read-out: IZ; summary of the method: as §1
MCF7 [6] = test: Cytotoxicity against human MCF7 cells at 20 ug/ml after 72 hrs by SRB assay; format: functional, cell-based; summary of the method: as §2
Lu1 [7] = test: Cytotoxicity against human Lu1 cells at 20 ug/ml after 72 hrs by SRB assay; format: functional, cell-based; summary of the method: as §2
LNCaP [8] = test: Cytotoxicity against human LNCAP cells after 72 hrs by SRB assay; format: functional, cell-based
Summary of the method: (§3)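 Cells seeded at 10^6 cells/mL in 96-well plates. Six serial dilutions of sample in 10% DMSO added in triplicate. Incubated 72 h at 37 °C; viability measured by sulforhodamine B staining. IC50 is the concentration giving 50% growth inhibition relative to 0.5% DMSO-treated control, averaged over two independent experiments.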

MCF7 [9] = test: Cytotoxicity against human MCF7 cells after 72 hrs by SRB assay; format: functional, cell-based; conditions: MCF7, 72 h; summary of the method: as §3
Lu1 [10] = test: Cytotoxicity against human Lu1 cells after 72 hrs by SRB assay; format: functional, cell-based; conditions: Lu1, 72 h; summary of the method: as §3
HeLa = test: Cytotoxicity against human HeLa cells after 72 hrs by SRB assay; format: functional, cell-based

SMILES | inhibition zone (IZ) (Streptomyces [1]) | Activity (LNCaP [2]) | inhibition zone (IZ) (Streptomyces [3]) | zone of inhibition at 20 µg/disc (Streptomyces [4]) | zone of inhibition at 10 µg/disc (Streptomyces [5]) | Activity (MCF7 [6]) | Activity (Lu1 [7]) | zone of inhibition at 2.5 µg/disc (Streptomyces [1]; read-out: IZ) | zone of inhibition at 5 µg/disc (Streptomyces [3]) | pIC50 (LNCaP [8]) | pIC50 (MCF7 [9]) | pIC50 (Lu1 [10]) | IC50 (HeLa)
C[C@H]1CC[C@H]2C(=CCCC2(C)C)[C@@]1(C)CCC(CCCC1=CCN(CCCCNC(=N)N)C1=O)COS(=O)(=O)O (stereo not given in full) [FASCIOSPONGINE C] | inactive | Not toxic | inactive | 14 mm | 13 mm | Not toxic | Not toxic |  |  |  |  |  | 
C[C@H]1CC[C@H]2C(=CCCC2(C)C)[C@@]1(C)CCC(CCCC1=CC(=O)N(CCc2c[nH]cn2)C1=O)COS(=O)(=O)O (stereo not given in full) [19-OXOFASCIOSPONGINE A] |  |  |  | 25 mm | 20 mm |  |  | 14 mm | 16 mm | 4.66 | 4.87 | 5.30 | 
C[C@H]1CC[C@H]2C(=CCCC2(C)C)[C@@]1(C)CCC(CCCC1=CC(=O)N(CCc2c[nH]cn2)C1)COS(=O)(=O)O (stereo not given in full) [FASCIOSPONGINE B] | inactive | Not toxic |  | 19 mm | 17 mm | Not toxic | Not toxic |  | 15 mm |  |  |  | 
C[C@H]1CC[C@H]2C(=CCCC2(C)C)[C@@]1(C)CCC(CCCC1=CC(=O)OC1)COS(=O)(=O)O (stereo not given in full) [HALISULFATE 9] | inactive | Not toxic | inactive | 16 mm | 14 mm | Not toxic | Not toxic |  |  |  |  |  | 
C[C@H]1CC[C@H]2C(=CCCC2(C)C)[C@@]1(C)CCC(CCCC1=CC(=O)OC1O)COS(=O)(=O)O (stereo not given in full) | inactive | Not toxic | inactive | 19 mm | 13 mm | Not toxic | Not toxic |  |  |  |  |  | 
C[C@H]1CC[C@H]2C(=CCCC2(C)C)[C@@]1(C)CCC(CCCC1=CCN(CCc2c[nH]cn2)C1=O)COS(=O)(=O)O (stereo not given in full) [FASCIOSPONGINE A] | inactive | Not toxic |  | 18 mm | 16 mm | Not toxic | Not toxic |  | 14 mm |  |  |  | 
C[C@H]1CC[C@H]2C(=CCCC2(C)C)[C@@]1(C)CCC(CCCc1ccoc1)COS(=O)(=O)O (stereo not given in full) [HALISULFATE 7] | inactive | Not toxic | inactive | 18 mm | 15 mm | Not toxic | Not toxic |  |  |  |  |  | 16 µg/mL (≈ 35.3 µM)
